Source: ChEMBL document CHEMBL1150381, “Effects of amide constituents from pepper on adipogenesis in 3T3-L1 cells” (Bioorg Med Chem Lett, 2008)
Active and inactive are the calls of the source. The calls are words filed in the database; no cut-off is given here.

Experiments:
3T3-L1 [1] = experiment: Antidiabetic activity in mouse 3T3L1 cells assessed as enhancement of triglyceride accumulation at 1 uM; format: functional
Summary of the method: (§1)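 3T3-L1 cells (5.0 × 10^4/well) in DMEM + 10% FCS; after 24 h differentiated 72 h in high-glucose DMEM/10% FCS with 1 µM dexamethasone, 0.5 mM IBMX, 5 µg/mL insulin, then maintenance medium (10% FCS, 5 µg/mL insulin) 4 days. Compound in DMSO (final 0.1%) in both media. Day 8: cells sonicated in water, triglyceride measured by enzymatic kit; means ± SEM, n = 4.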

3T3-L1 [2] = experiment: Antidiabetic activity in mouse 3T3L1 cells assessed as enhancement of triglyceride accumulation at 3 uM; format: functional; summary of the method: as §1
3T3-L1 [3] = experiment: Antidiabetic activity in mouse 3T3L1 cells assessed as enhancement of triglyceride accumulation at 10 uM; format: functional; summary of the method: as §1
3T3-L1 [4] = experiment: Antidiabetic activity in mouse 3T3L1 cells assessed as enhancement of triglyceride accumulation at 30 uM; format: functional; summary of the method: as §1
3T3-L1 [5] = experiment: Increase in 2-deoxyglucose uptake in mouse 3T3L1 cells at 3 uM by liquid scintillation counter; format: functional, cell-based
Summary of the method: (§2)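 Cells differentiated as for triglyceride assay with compound in DMSO (final 0.1%) in differentiation and maintenance media. Day 8: serum-free 4 h, KRP buffer wash, 20 min with 100 nM insulin, then 0.1 mM 2-deoxyglucose plus [3H]2-deoxyglucose (1 µCi/mL) 10 min at 37 °C. Lysed in 1 M NaOH, neutralized, scintillation counted; cytochalasin B (20 µM) nonspecific uptake subtracted.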

3T3-L1 [6] = experiment: Cytotoxicity against mouse 3T3L1 cells at 30 uM; format: cell-based; details: 3t3-l1, 30 µM
Summary of the method: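 Cells differentiated and treated through day 8 as in triglyceride assay; cytotoxicity at 30 µM judged by cell detachment from culture plate surface.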

3T3-L1 [7] = experiment: Increase in 2-deoxyglucose uptake in mouse 3T3L1 cells by liquid scintillation counter; format: functional, cell-based; summary of the method: as §2
3T3-L1 [8] = experiment: Induction of adiponectin release to medium in mouse 3T3L1 cells at 10 uM by ELISA; format: functional, cell-based
Summary of the method: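 3T3-L1 cells (5.0 × 10^4/well) differentiated, then maintenance medium 4 days; compound in DMSO (final 0.1%) present in media; on day 8 adiponectin in culture medium quantified by ELISA.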

3T3-L1 [9] = experiment: Increase in adiponectin mRNA expression in mouse 3T3L1 cells at 10 uM after 4 days by RT-PCR; format: functional, cell-based
Summary of the method: (§3)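 3T3-L1 cells (1.0 × 10^6/well) in DMEM + 10% FCS, differentiated with compound; control 0.1% DMSO; mRNA levels of adiponectin, PPARγ2, GLUT4, IRS-1 assessed; means ± SEM, n = 3.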

3T3-L1 [10] = experiment: Increase in GLUT4 mRNA expression in mouse 3T3L1 cells after 4 days by RT-PCR; format: functional, cell-based; summary of the method: as §3
3T3-L1 [11] = experiment: Increase in PPARgamma2 mRNA expression in mouse 3T3L1 cells after 4 days by RT-PCR; format: functional, cell-based; summary of the method: as §3
3T3-L1 [12] = experiment: Increase in IRS1 mRNA expression in mouse 3T3L1 cells at 30 uM after 4 days by RT-PCR; format: functional, cell-based; summary of the method: as §3

SMILES | Activity (3T3-L1 [1]) [%] | Activity (3T3-L1 [2]) [%] | Activity (3T3-L1 [3]) [%] | Activity (3T3-L1 [4]) [%] | Activity (3T3-L1 [5]) | Activity (3T3-L1 [6]) [%] | Activity (3T3-L1 [7]) | Activity (3T3-L1 [8]) | Activity (3T3-L1 [9]) | Activity (3T3-L1 [10]) | Activity (3T3-L1 [11]) | Activity (3T3-L1 [12])
CC(C)CNC(=O)/C=C/C=C/CCCC/C=C/c1ccc2c(c1)OCO2 [RETROFRACTAMIDE B] | 18.8 | 29.9 | 28.4 | 27.6 |  |  |  |  |  |  |  | 
CCCCC/C=C/C=C/C(=O)NCC(C)C [PELLITORIN] | 4.4 | 18.2 | 10 | 6.2 |  |  |  |  |  |  |  | 
Cc1c(C)c2c(c(C)c1O)CCC(C)(COc1ccc(CC3SC(=O)NC3=O)cc1)O2 (centres undefined) [TROGLITAZONE] | 33.8 | 40.5 | 39.6 |  | Active |  |  |  |  |  |  | 
O=C(/C=C/CCCCCC/C=C/c1ccc2c(c1)OCO2)N1CCCCC1 [PIPERCHABAMIDE B] | -14.1 | -2.2 | -3.5 |  |  | -30.3 |  |  |  |  |  | 
O=C(O)/C=C/C=C/CC/C=C/c1ccc2c(c1)OCO2 | -3.9 | 1.5 | 3.9 | -7.3 |  |  |  |  |  |  |  | 
O=C(/C=C/CCCC/C=C/c1ccc2c(c1)OCO2)N1CCCCC1 [PIPERNONALINE] | 1 | 5.4 | 10.5 |  |  | -61.2 |  |  |  |  |  | 
O=C(/C=C/C=C/c1ccc2c(c1)OCO2)N1CCCCC1 [PIPERINE] | -1.2 | -3.9 | -14.2 | -1.2 |  |  |  |  |  |  |  | 
CCCCCCCCCCCCC/C=C/C=C/C(=O)NCC(C)C | 14.1 | 3.3 | 19.6 | 20.6 |  |  |  |  |  |  |  | 
CC(C)CNC(=O)/C=C/C=C/c1ccc2c(c1)OCO2 [PIPERLONGUMININE] | 19.5 | 28.1 | 31.8 | 20.4 |  |  |  |  |  |  |  | 
CCCCCCC/C=C/C=C/C(=O)NCC(C)C | 10.1 | 16.3 | 11.1 | 15.3 |  |  |  |  |  |  |  | 
CC(C)CNC(=O)/C=C/C=C/CCCCCCCC/C=C/c1ccc2c(c1)OCO2 [BRACHYSTAMIDE B] | 11.1 | 18.5 | 16.8 | 13.7 |  |  |  |  |  |  |  | 
O=C(/C=C/C=C/CCCC/C=C/c1ccc2c(c1)OCO2)N1CCCCC1 [PIPERUNDECALIDIENE] | -13 | -7.3 | 7.3 |  |  | -60.8 |  |  |  |  |  | 
CCCCC/C=C\CCCCCCCC/C=C/C=C/C(=O)NCC(C)C | -3 | -7.2 | 7.2 | 20.2 |  |  |  |  |  |  |  | 
CCOC(=O)/C=C/C=C/CC/C=C/c1ccc2c(c1)OCO2 | 2.9 | 2.9 | 1.2 | 8.7 |  |  |  |  |  |  |  | 
CC(C)CNC(=O)/C=C/C=C/CC/C=C/c1ccc2c(c1)OCO2 [RETROFRACTAMIDE A] | 25.1 | 27.3 | 27.8 | 33.3 | Active |  | Dose-dependent effect | Active | Active | Active | Active | Active
O=C(CCCCCC/C=C/c1ccc2c(c1)OCO2)N1CCCCC1 [PIPERROLEIN B] | -2.8 | 30.3 | 20.9 | 9.4 |  |  |  |  |  |  |  | 
O=C(/C=C/C=C/CC/C=C/c1ccc2c(c1)OCO2)N1CCCCC1 [DEHYDROPIPERNOLINE] | 0.5 | 1.8 | 1.5 |  |  | -19.9 |  |  |  |  |  | 
CC(C)CNC(=O)/C=C/CCCC/C=C/c1ccc2c(c1)OCO2 [RETROFRACTAMIDE C] | 9.7 | 15 | 22.2 | 15.4 |  |  |  |  |  |  |  | 
O=C(/C=C/CCc1ccc2c(c1)OCO2)N1CCCCC1 [PIPERANINE] | 20.4 | 19.1 | 13.1 | 8.3 |  |  |  |  |  |  |  | 
O=C(/C=C/C=C/CCCCCC/C=C/c1ccc2c(c1)OCO2)N1CCCCC1 [PIPERCHABAMIDE C] | 9.4 | 17.6 | -10.2 | -11 |  |  |  |  |  |  |  | 
CC(C)CNC(=O)/C=C/CCCCCC/C=C/c1ccc2c(c1)OCO2 [PIPERCHABAMIDE D] | 1.7 | 8 | 8.5 | 4.7 |  |  |  |  |  |  |  | 
COC(=O)/C=C/C=C/c1ccc2c(c1)OCO2 [METHYL PIPERATE] | 5.2 | 17.8 | 25.2 | 17.1 |  |  |  |  |  |  |  | 
CC(C)CNC(=O)/C=C/C=C/CCCCCC/C=C/c1ccc2c(c1)OCO2 [GUINEENSINE] | 1.5 | 9.7 | 0.8 | 2 |  |  |  |  |  |  |  | 
